# In ChEMBL document CHEMBL4411269, “Required Immunoproteasome Subunit Inhibition Profile for Anti-Inflammatory Efficacy and Clinical Candidate KZR-616 ((2 S,3 R)- N-(( S)-3-(Cyclopent-1-en-1-yl)-1-(( R)-2-methyloxiran-2-yl)-1-oxopropan-2-yl)-3-hydroxy-3-(4-methoxyphenyl)-2-(( S)-2-(2-morpholinoacetamido)propanamido)propenamide)” (J Med Chem, 2018):
# The source made the active and inactive calls. No cut-off for these calls is given here.
# How the values were obtained:
# PBMC [1] = test: Cytotoxicity in human PBMC assessed as reduction in cell viability at 125 nM relative to control; type: cell-based; details: 0.125 µM
# [2] = Clearance in Balb/c mouse at 2 mg/kg, iv; type: ADME, organism-based; details: in vivo
# Method in brief: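 Female BALB/c mice aged 7−8 weeks, given 2 mg/kg iv in 25% PEG300/WFI. Cardiac blood taken at 2, 5, 10, 20, 30, 60 and 120 min postdose into sodium heparin and processed to plasma (n = 3/time point). Proteins precipitated with acetonitrile; drug measured by LC−MS/MS. Noncompartmental analysis of mean concentrations at nominal times and target doses.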
# PBMC [3] = test: Antiinflammatory activity in human PBMC assessed as reduction in LPS-stimulated TNF-alpha expression at 125 nM preincubated for 1 hr followed by LPS stimulation measured after 24 hrs by ELISA; type: functional, cell-based
# Method in brief: (§1)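 Cryopreserved healthy-donor PBMC in RPMI 1640 with 5% heat-inactivated FBS, 250 000 cells/well. Compound (0.1% DMSO final) for 1 h at 37 °C, 5% CO2, then 4 washes with medium. Stimulated with 1 μg/mL LPS for 24 h; supernatant TNFα, IL-6 and IL-12/23p40 by electrochemiluminescent immunoassay. Mean level relative to DMSO controls, n = 6.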
# PBMC [4] = test: Antiinflammatory activity in human PBMC assessed as reduction in LPS-stimulated p40 subunit of […] expression at 125 nM preincubated for 1 hr followed by LPS stimulation measured after 24 hrs by ELISA; type: functional, cell-based; method in brief: as §1
# PBMC [5] = test: Antiinflammatory activity in human PBMC assessed as reduction in anti-CD3/CD28 antibody-stimulated TNF-alpha expression at 125 nM preincubated for 1 hr followed by anti-CD3/CD28 antibody stimulation measured after 24 hrs in presence of KZR-504 by ELISA; type: functional, cell-based
# Method in brief: (§2)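 Healthy-donor PBMC, thawed from cryopreservation, 250 000 cells/well in RPMI 1640/5% FBS. Pretreated 1 h at 37 °C with compound alone or combined (0.1% DMSO final), washed 4 times, then stimulated 24 h with anti-CD3 and anti-CD28 antibodies. TNFα and IFNγ in supernatants by electrochemiluminescent ELISA; expressed relative to DMSO-treated controls (n = 6).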
# PBMC [6] = test: Antiinflammatory activity in human PBMC assessed as reduction in anti-CD3/CD28 antibody-stimulated IFN-gamma expression at 125 nM preincubated for 1 hr followed by anti-CD3/CD28 antibody stimulation measured after 24 hrs in presence of KZR-504 by ELISA; type: functional, cell-based; method in brief: as §2
# Mus musculus [7] = test: In vivo inhibition of LMP2 in Balb/c mouse splenocytes at 20 mg/kg, iv followed by dosing repeat on day 6, 8, 11, 13 and 15 and measured on 1 hr post last dose; type: functional, organism-based
# Method in brief: (§3)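 BALB/c mice dosed iv bolus in 10% sulfobutyl ether−β-cyclodextrin/10 mM sodium citrate pH 3.5; tissues taken 1 h after administration. Splenocytes strained and red cells lysed; kidney frozen, then bead-homogenized. Hypotonic lysate (20 mM Tris pH 8, 5 mM EDTA) at 1 mg/mL (spleen) or 5 mg/mL (kidney) run in the ProCISE active-site ELISA. Background-subtracted, protein-normalized activity relative to vehicle animals; n = 3.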
# Mus musculus [8] = test: In vivo inhibition of MECL-1 in Balb/c mouse splenocytes at 20 mg/kg, iv followed by dosing repeat on day 6, 8, 11, 13 and 15 and measured on 1 hr post last dose; type: functional, organism-based; method in brief: as §3
# Mus musculus [9] = test: In vivo inhibition of LMP7 in Balb/c mouse splenocytes at 20 mg/kg, iv followed by dosing repeat on day 6, 8, 11, 13 and 15 and co-treated with 5 mg/kg, iv KZR-504 and measured on 1 hr post last dose; type: functional, organism-based; method in brief: as §3
# Mus musculus [10] = test: In vivo inhibition of LMP2 in Balb/c mouse splenocytes at 20 mg/kg, iv followed by dosing repeat on day 6, 8, 11, 13 and 15 and co-treated with 5 mg/kg, iv KZR-504 and measured on 1 hr post last dose; type: functional, organism-based; method in brief: as §3
# Mus musculus [11] = test: In vivo inhibition of MECL-1 in Balb/c mouse splenocytes at 20 mg/kg, iv followed by dosing repeat on day 6, 8, 11, 13 and 15 and co-treated with 5 mg/kg, iv KZR-504 and measured on 1 hr post last dose; type: functional, organism-based; method in brief: as §3
# Mus musculus [12] = test: Antiarthritic activity in type 2 collagen antibody/LPS induced Balb/c mouse assessed as reduction in disease burden at 20 mg/kg, iv followed by dosing repeat on day 6, 8, 11, 13 and 15 and co-treated with 5 mg/kg, iv KZR-504 and measured until day 18; type: functional, organism-based
# Method in brief: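 CAIA in 7−8 week old female BALB/c mice on breeder chow. Induced with 1.75 mg of a 5-antibody anti-type II collagen cocktail iv on day 0, then 25 μg LPS ip on day 3. Dosed as single iv boluses in 10% (w/v) sulfobutyl ether−β-cyclodextrin/10 mM sodium citrate (pH 3.5); vehicle-treated group included.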
# [13] = target: T1, Proteasome subunit beta type-10 (Homo sapiens) (UniProt P40306); test: Inhibition of MECL1 in human PBMC at 125 nM by ELISA
# T1 sequence (whole entry): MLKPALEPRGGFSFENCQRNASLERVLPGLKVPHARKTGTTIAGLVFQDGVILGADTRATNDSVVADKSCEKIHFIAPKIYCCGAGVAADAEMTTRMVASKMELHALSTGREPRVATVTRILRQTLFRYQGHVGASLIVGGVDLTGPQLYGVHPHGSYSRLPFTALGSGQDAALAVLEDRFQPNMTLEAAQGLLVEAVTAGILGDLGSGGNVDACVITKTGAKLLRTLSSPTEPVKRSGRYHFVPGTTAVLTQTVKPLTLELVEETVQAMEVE
# Method in brief: (§4)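 Cryopreserved healthy-donor human PBMC in RPMI 1640 with 5% heat-inactivated FBS, exposed to compound (0.1% DMSO final) for 1 h at 37 °C, 5% CO2, then washed. Subunit-specific active-site occupancy read by ProCISE: biotinylated active-site probe binding, denaturation, streptavidin capture, subunit-specific antibody and HRP chemiluminescence. Signal normalized to protein and expressed relative to DMSO controls.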
# [14] = target: T1, Proteasome subunit beta type-10 (Homo sapiens); test: Inhibition of MECL1 in human PBMC at 125 nM in presence of KZR-504 by ELISA; method in brief: as §4
# [15] = Toxicity in Balb/c mouse assessed as effect on cage-side observations at 20 mg/kg, iv followed by dosing repeat on day 6, 8, 11, 13 and 15 and co-treated with 5 mg/kg, iv KZR-504 and measured until day 18; type: organism-based; details: in vivo
# PBMC [16] = test: Antiinflammatory activity in human PBMC assessed as reduction in anti-CD3/CD28 antibody-stimulated IFN-gamma expression at 250 nM preincubated for 1 hr followed by anti-CD3/CD28 antibody stimulation measured after 24 hrs in presence of KZR-504 by ELISA; type: functional, cell-based; method in brief: as §2
# [17] = target: T1, Proteasome subunit beta type-10 (Homo sapiens); details: at 250 nM
clearance [2] [mL/min/kg],inhibition [13],inhibition [14],inhibition [17],SMILES,Activity (PBMC [1]) [%],Activity (PBMC [3]),Activity (PBMC [4]),Activity (PBMC [5]),Activity (PBMC [6]),inhibition (Mus musculus [7]),inhibition (Mus musculus [8]),inhibition (Mus musculus [9]),inhibition (Mus musculus [10]),inhibition (Mus musculus [11]),Activity (Mus musculus [12]),Activity [15],Activity (PBMC [16])
> 73,Active,Active,,COc1ccc(C[C@H](NC(=O)[C@@H](C)NC(=O)[C@H]2CC[C@H](O)CC2)C(=O)N[C@@H](CC2=CCCC2)C(=O)[C@@]2(C)CO2)cc1,30,inactive,Active,Active,Active,Active,Active,Active,Active,Active,Active,Non-Toxic,
,,,Active,Cc1ccc(CC[C@H](NC(=O)[C@H](Cc2ccccc2)NC(=O)[C@H](CC(C)C)NC(=O)CN2CCCCCC2)C(=O)[C@@]2(C)CO2)cc1,,,,,,,,,,,,,inactive
